Results on ten compounds are retold here after ChEMBL document CHEMBL1145158, “Selective substrate-based inhibitors of mammalian dimethylarginine dimethylaminohydrolase” (J Med Chem, 2005).

The term IC50 denotes the midpoint of a concentration-inhibition curve. Read a high IC50 as weaker potency in that assay. For orientation: inhibition means the percentage by which the read-out fell short of the control.

Test [1] is described as follows: Inhibition of [14C]-L-NMMA (1 umol/L) binding to dimethylarginine dimethylaminohydrolase of rat kidney homogenate. The procedure, abridged:
(§1)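 Rat kidney homogenized in PBS with PMSF 1 mM and leupeptin, pepstatin, chymostatin (5 µg/mL each), then spun; high-speed supernatant used as enzyme source (both DDAH isoforms). [14C]L-NMMA 1 µmol/L added, 1 h at 37 °C; stopped with neutral-pH Dowex resin binding unmetabolized L-NMMA. [14C]citrulline counted by scintillation. Screening at 1 mM or 100 µM; IC50 determined for actives.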

The species entered for test [2] is Rattus norvegicus. Put plainly: Inhibition of [14C]-L-NMMA (1 umol/L) binding to dimethylarginine dimethylaminohydrolase of rat kidney homogenate at 1 mM. The procedure, abridged:
as §1

Test [3] is filed under the species Rattus norvegicus. Put plainly: Inhibition of [14C]-L-NMMA (1 umol/L) binding to dimethylarginine dimethylaminohydrolase of rat kidney homogenate 100 uM. The procedure, abridged:
as §1

For the compound `CC(C)OCC/N=C(\N)NCC[C@H](N)C(=O)O`, the IC50 in test [1] was 301 µM. Further, the inhibition in test [2] came out at 97%.

`CN(C)C(=N)NCC[C@H](N)C(=O)O` gave an IC50 in test [1] of 325 µM. The same compound showed an inhibition in test [2] of 85%.

`COCC/N=C(/N)NCCC[C@H](N)C(=O)OC` had an inhibition in test [3] of 83%. The compound also returned an IC50 in test [1] of 20 µM.

The compound `COCCNC(=N)NCCC[C@H](N)C(=O)O` showed an inhibition in test [3] of 100%. The same compound displayed an IC50 in test [1] of 22 µM.

`CCCOC(=O)[C@@H](N)CC/N=C(\N)NCCOC` had an inhibition in test [3] of 64%. The IC50 in test [1] turned out to be 111 µM.

For the compound `CC/N=C(\N)NCC[C@H](N)C(=O)O`, the half-inhibitory concentration (IC50) in test [1] came out at 300 µM. In test [2], this compound yielded an inhibition of 100%.

`COCC/N=C(\N)NCC[C@H](N)C(=O)O` yielded an IC50 in test [1] of 189 µM. In test [2], this compound gave an inhibition of 90%.

In test [3], `COCCN/C(N)=N/CC[C@H](N)C(=O)OC(C)C` came in with an inhibition of 30%. This compound also had an IC50 in test [1] of 189 µM.

With `N/C(=N\CC[C@H](N)C(=O)O)N1CCCCC1`, the IC50 in test [1] was found to be 264 µM. Besides, the inhibition in test [2] is 74%.

Regarding `C/N=C(\N)NCC[C@H](N)C(=O)O`, the IC50 in test [1] stood at 1510 µM. In test [2], this compound returned an inhibition of 48%.
